Key:
[1] = Selectivity index, ratio of CC50 for african green monkey Vero 76 cells to EC50 for La Crosse virus; type: toxicity, cell-based; conditions: read-out: Ratio CC50/EC50
[2] = Selectivity index, ratio of CC50 for african green monkey Vero 76 cells to EC50 for Rift Valley fever virus MP-12; type: toxicity, cell-based; conditions: read-out: Ratio CC50/EC50
Syrian golden hamster = conditions: in vivo, po, 72 h
[3] = Selectivity index, ratio of CC50 for african green monkey Vero cells to EC50 for Pichinde virus An 4763; type: toxicity, cell-based; conditions: read-out: Ratio CC50/EC50
[4] = Cytotoxicity against african green monkey Vero 76 cells assessed as cell viability after 3 to 5 days; type: cell-based; conditions: chlorocebus sabaeus
[5] = Selectivity index, ratio of CC50 for african green monkey Vero cells to EC50 for Tacaribe virus TRVL11573; type: toxicity, cell-based; conditions: read-out: Ratio CC50/EC50
[6] = Selectivity index, ratio of CC50 for african green monkey Vero 76 cells to EC50 for Sandfly fever Naples virus; type: toxicity, cell-based; conditions: read-out: Ratio CC50/EC50
Mus musculus [7] = organism: Mus musculus; conditions: in vivo, po
[8] = Selectivity index, ratio of CC50 for african green monkey Vero cells to EC50 for Junin virus Candid-1; type: toxicity, cell-based; conditions: read-out: Ratio CC50/EC50
[9] = Cytotoxicity against african green monkey Vero cells after 7 to 8 days by neutral-red dye uptake assay; type: cell-based; conditions: chlorocebus sabaeus
Summary of the method: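 Subconfluent (50-70%) Vero cells received half-log drug dilutions without virus and were held at 37°C, 5% CO2 for 7-8 days. Cells were stained with 0.034% neutral red for 2 h, and the dye was extracted 30 min in ethanol with Sorenson's citrate buffer. Absorbance was read at 540 nm as % of untreated controls. CC50 was derived by regression.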

[10] = Metabolic stability in po dosed mouse assessed as drug remaining after 6 hrs; type: ADME, organism-based; conditions: in vivo, read-out: Stability
Mus musculus [11] = experiment: % Compound cleared in virus-infected po dosed mouse after 6 hrs; type: ADME, organism-based; conditions: in vivo
[12] = Selectivity index, ratio of CC50 for african green monkey Vero 76 cells to EC50 for Punta Toro virus Adames; type: toxicity, cell-based; conditions: read-out: Ratio CC50/EC50

NC(=O)c1nc(F)c[nH]c1=O [FAVIPIRAVIR]
selectivity ratio [1]: > 199 | selectivity ratio [2]: > 196 | LD50 (Syrian golden hamster): 1500 mg/kg/day | selectivity ratio [3]: 186 | CC50 [4]: > 6260 µM | selectivity ratio [5]: 227 | selectivity ratio [6]: > 55 | LD50 (Mus musculus [7]): 707 mg/kg/day | selectivity ratio [8]: 239 | CC50 [9]: 1110 µM | remaining at 6 h [10]: 10% | %Cleared (Mus musculus [11]): > 90% | selectivity ratio [12]: > 33
